Only a selection was taken, and hits are over-represented in it overall.
T cruzi inh = T. cruzi replication inhibition | T. cruzi beta-gal in NIH3T3, luminescence, 90 h | inhibition, % (no concentration beside the values) | 1.4% of 300,000 active;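 active = mean inhibition across valid replicates above about 55%, limit read from the data; inconclusive = mean below that limit but half or more replicates reach it; inactive = mean below it, under half of replicates reach it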;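 also: signal also drops with host cell toxicity which is not excluded here; 0% = plate median of DMSO wells and 100% = zero luminescence signal; higher percent means less beta-gal luminescence so fewer parasites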
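Material: NIH/3T3 host cells with β-galactosidase reporter T. cruzi; Input: 5,000 host fibroblasts per well; Medium: DMEM, 2% fetal bovine serum; Compound: 50 nL DMSO compound solution per well; Schedule: 3 h host attachment, then at least 90 h co-culture; Detection: luminescent β-galactosidase signal after 60 min lysis.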
Hsp70 act = switches on Hsp70 transcription. 0.04% of 200,000 active. activation, % at 10 µM. HeLa Hsp70 promoter luciferase reporter, luminescence; scaled: vehicle 0, proteasome-inhibitor control 100%;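 active = activation above the mean across all tested compounds plus 3 SD, cutoff set per campaign, cut at about 5.5% in these data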;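 also: 100% = MG132 at 30 µM as the positive control and 0% = DMSO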
L major viab = Leishmania major promastigote growth inhibition; inhibition, % at 10 µM; AID 1063; Leishmania major promastigotes, resazurin fluorescence viability; 9% of 200,000 active; in the data active = inhibition above about 50%;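 also: promastigotes grown with compound for 44 hours at 28 °C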
HSF1 activator = increases HSF-1 driven luciferase reporter signal. activation, % at 9 µM. AID 504408. 1.7% of 300,000 active. NIH3T3-HGL HSF-1 luciferase reporter, MG132, 8 h; 100% = twice DMSO control signal;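 active = mean replicate activation of at least 50% with a set share of replicates each reaching 50%; inconclusive = only one of those two conditions met; inactive = mean below 50% and too few replicates reaching it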;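 also: 0% = median of the neutral control wells and 100% = twice that signal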
HSF1 inhib = HSF1 inhibition. NIH3T3-HGL HSE-luciferase, MG132-induced, luminescence 8 h; hits give low values. activity change, negative = inhibition, % at 7.5 µM (by protocol). 0.77% of 300,000 active. AID 2098;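 active = more than half of replicate wells show activity change below -50%, luminescence cut by over half; inconclusive = some wells, but at most half, below -50%; inactive = no replicate well below -50%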;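 also: luciferase reports HSF-1 transcriptional activity via heat shock element; 0% = median of DMSO wells and -100% = zero luminescence signal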
L major 1uM = L. major promastigote growth inhibition, 1 uM repeat; AID 1258; 13% of 1,100 active; resazurin fluorescence, 48 h; inhibition, % at 1 µM; shares compounds with L major viab;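 active = inhibition above about 50% in both repeat tests, limit read from the data; inconclusive = one repeat under the set limit, the other over it; inactive = both repeats under the set limit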
Starred values were filed as active, the others as inactive.

`Cc1ccc(N(C(=O)c2csnn2)C(C(=O)NC2CCCC2)c2cccnc2)c(C)c1` (stereo not given) gave T cruzi inh -13, HSF1 activator 7 and HSF1 inhib 3.
Screening Cc1ccc(C[n+]2cccc(-c3ccccc3)c2)c(C)c1 returned T cruzi inh 72*, Hsp70 act 0, L major viab 91*, HSF1 activator 35, HSF1 inhib 14 and L major 1uM 3.
Screening Cc1cc(C(=O)CSc2n[nH]c(N)n2)c(C)n1-c1ccc(F)cc1 returned T cruzi inh -1, Hsp70 act 0, L major viab 17, HSF1 activator 21 and HSF1 inhib 18.
`O=C(NCc1ccco1)c1cc(-c2ccccc2)nc2ccccc12` gave T cruzi inh 4, Hsp70 act 0, L major viab 6, HSF1 activator 14 and HSF1 inhib 8.
For OC(COCC1COc2ccccc2O1)CN1CCc2ccccc2C1 (stereo not given) the results were T cruzi inh 9, Hsp70 act 0, L major viab 99*, HSF1 activator -21, HSF1 inhib -4 and L major 1uM 2.
`CCCCSCCCNC(=O)Nc1ccc(C)c(C)c1` gave T cruzi inh -6, Hsp70 act 0, L major viab 31, HSF1 activator -9 and HSF1 inhib -5.
For Cc1ccccc1-n1sc2cc(F)ccc2c1=O the results were Hsp70 act 0, L major viab 80* and L major 1uM -21.
Screening NNC(=O)c1ccccc1CO returned T cruzi inh -4, HSF1 activator 13 and HSF1 inhib 4.
`CC(C)C[C@H](NC(=O)[C@H](Cc1ccccc1)n1c(=O)[nH]c2ccccc2c1=O)C(=O)N1CCC[C@H]1C(=O)O` gave T cruzi inh -15, HSF1 activator -34 and HSF1 inhib -24.
For O=C(/C=C/c1ccc(S(=O)(=O)N2CCOCC2)cc1)NC(=S)Nc1ccc(Cl)cc1Cl the results were T cruzi inh -11, Hsp70 act 0, L major viab 20, HSF1 activator 37 and HSF1 inhib 38.
`CC1C=CCC2C(=O)N(c3cc(Cl)ccc3O)C(=O)C12` (stereo not given) gave T cruzi inh -8, Hsp70 act 0, L major viab -5, HSF1 activator -2 and HSF1 inhib -9.
CCN1CCN(S(=O)(=O)c2cc(OCC(=O)NC3CCCCC3)c(C)cc2Cl)CC1 was read as T cruzi inh 13, Hsp70 act 0, L major viab 15, HSF1 activator 10 and HSF1 inhib 5.
For O=c1c2ccccc2sn1-c1ccccc1 the results were T cruzi inh 65*, Hsp70 act 0, L major viab 100*, HSF1 activator -3, HSF1 inhib -3 and L major 1uM -5.
Cc1cc(C)cc(C(=O)N(NC(=O)Nc2ccc(Cl)cc2)C(C)(C)C)c1 was read as T cruzi inh 18, Hsp70 act 0, L major viab 98*, HSF1 activator 19, HSF1 inhib 3 and L major 1uM -11.
`CN(C)CCOc1ccccc1Cc1ccccc1` gave T cruzi inh -8, Hsp70 act 0, L major viab 100*, HSF1 activator -18, HSF1 inhib -3 and L major 1uM 89*.
Screening CCOC(=O)c1cnc(-n2nc(C)cc2C)nc1Nc1ccc(N(C)C)cc1 returned T cruzi inh 63*, Hsp70 act 0, L major viab 91*, HSF1 activator 6, HSF1 inhib -6 and L major 1uM 10.
For CN(C)CCNc1c2c(c(C#N)c3nc4ccccc4n13)CCCC2 the results were T cruzi inh 62*, Hsp70 act 0, L major viab 54*, HSF1 activator 14, HSF1 inhib 7 and L major 1uM -16.
CN(Cc1ccccc1)C(=O)CC(c1ccccc1)c1cc(Cl)ccc1O (stereo not given) was read as Hsp70 act 0, L major viab 81* and L major 1uM 4.
COc1ccc(CC2(C)OC(c3ccncc3)=NN2C(C)=O)cc1 (stereo not given) was read as T cruzi inh 16, Hsp70 act 0, L major viab -1, HSF1 activator -18 and HSF1 inhib -9.
For CC(C)(C)c1ccc(S(=O)(=O)N2C=CC(C(F)(F)F)=NCC2)cc1 the results were T cruzi inh -10, Hsp70 act 0, L major viab 59*, HSF1 activator 0, HSF1 inhib -6 and L major 1uM -13.
Screening Cc1ccc(SCc2cn3ccccc3n2)cc1 returned T cruzi inh -5, HSF1 activator 49 and HSF1 inhib 35.
For CCc1cc2c(nc1CC)CCN(CC/C(C)=N/OC[C@H]1O[C@H](c3ccccc3)C=C[C@@H]1Oc1ccc(OC)cc1)C2 the results were T cruzi inh 37, Hsp70 act 0, L major viab 67*, HSF1 activator 6, HSF1 inhib 9 and L major 1uM -4.
For CCOC(=O)C1CCCN(c2ccc(NC(=O)c3snc4c(=O)[nH]cnc34)cc2)C1 (stereo not given) the results were T cruzi inh 20, Hsp70 act 0, L major viab 76*, HSF1 activator 17, HSF1 inhib 8 and L major 1uM 14.
For OCCN1CCN(C(=S)c2ccc(Br)cc2)CC1 the results were T cruzi inh 10, Hsp70 act 0, L major viab 68*, HSF1 activator 4, HSF1 inhib -3 and L major 1uM -2.
CCOC(=O)C1=C(C)NC(=O)NC1c1ccc(Br)s1 (stereo not given) was read as T cruzi inh 6, Hsp70 act 0, L major viab 66*, HSF1 activator 35, HSF1 inhib 9 and L major 1uM -9.
`Cc1ccc2nc(-c3ccc(SCC(=O)Nc4nnc(C)s4)nc3)[nH]c2c1` gave T cruzi inh -11, Hsp70 act 0 and L major viab 1.
`COC(=O)c1ccc(CN(Cc2ccc(C(=O)OC)o2)C(C)(C)C)o1` gave T cruzi inh -2, Hsp70 act 0, L major viab 97*, HSF1 activator 3, HSF1 inhib 1 and L major 1uM -12.
Cc1ncc([N+](=O)[O-])n1CCOC(=O)c1cc(Cl)cc(Cl)c1N was read as T cruzi inh 0, Hsp70 act 0, L major viab 60*, HSF1 activator inconclusive, HSF1 inhib 23 and L major 1uM -6.
CC(C)(C)C(=O)[C@@H]1[C@@H]2C(=O)N(Cc3ccccc3)C(=O)[C@@H]2[C@H]2c3ccccc3C=CN12 was read as Hsp70 act 0, L major viab 68* and L major 1uM -8.
Screening COc1ccc(N2C(=O)CC(Sc3nnc(-c4ccccc4)o3)C2=O)cc1 (stereo not given) returned T cruzi inh -6, Hsp70 act 1, L major viab -10, HSF1 activator -9 and HSF1 inhib -7.
Screening CCN(CC(=O)Nc1c(F)cccc1F)C(=O)c1ccc(COc2ccccc2)o1 returned T cruzi inh -1, HSF1 activator -16 and HSF1 inhib -2.

Screening results from PubChem.
